Screening results deposited in PubChem BioAssay by Broad Institute.
INS-1E rescue = rescue of cytokine-induced death in INS-1E beta cells. INS-1E cytokine-induced death, ATP luminescence, 48 h; normalised: neutral wells 0, positive control 100. AID 488910. protection from cytokine-induced ATP loss, % at 10 µM. hit rate 0.1% among 20,000;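 active = mean replicate protection from cytokine-induced ATP loss at least 50% and at least 75% of replicates each reaching 50%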
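Assay system: INS-1E rat cells / Quantity: 8000 cells per well / Medium: RPMI without phenol red, 5% FBS / Probe or stimulus: three-cytokine cocktail (IFN-γ, TNF-α, IL-1β) / Dosing: one compound concentration, pin transfer / Timing: 48 h co-treatment, 10 min post-lysis read / Technique: CellTiter-Glo luminescence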
A1 apoptosis 2 = A1 inhibition read as caspase activation | 24,000 tested, under 10 active | caspase activation, % (concentration not given with the values) | MEF A1-2A-BIM cells, caspase-Glo luminescence, 3 h; percent of clofoctol response, DMSO zero; in the data active = caspase activation above about 5.9%
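System: mouse embryonic fibroblasts co-expressing A1 and BIM (A1-2A-BIM), primed for A1 dependence; amount: 2500 cells/well; doses: 50 nL pinned compound; schedule: cells settled overnight, compound exposure 3 h at 37 °C, 5% CO2; detection: Caspase-Glo 3/7 luminescence, 1 h at room temperature; read-out: Caspase-3/7 activation, seen as rise in luminescence signal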
T cruzi intra = inhibitors of intracellular Trypanosoma cruzi; intracellular Trypanosoma cruzi in host cells, plate reader; hit rate 4.9% among 22,000; AID 651903; activity score (inhibition), % at 5.01 µM; in the data active = activity score above about 55%;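 note: parasites and compound incubated about four days before reading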
Large screens that a line does not name were inactive. This is one part of a sample in which hits are shown more often than they occur.

O=C(NO)c1cccc(C(=O)N/N=C/c2cc3c(cc2Br)OCO3)c1	none (no result: A1 apoptosis 2)
C[C@@H]1CCCCO[C@@H](CN(C)C(=O)Nc2ccc(C(F)(F)F)cc2)[C@H](C)CN([C@@H](C)CO)C(=O)c2cc(NS(=O)(=O)c3ccc(F)cc3)ccc2O1	none (no result: INS-1E rescue, T cruzi intra)
CC(/C=C/C(=O)NO)=C\c1ccccc1OCc1cn(CCNC(=O)Nc2ccccc2)nn1	none (no result: INS-1E rescue, T cruzi intra)
C[C@@H]1CN([C@@H](C)CO)C(=O)c2cccc(NC(=O)c3ccncc3)c2O[C@H]1CN(C)Cc1ccncc1	none
COc1ccc(CN(C)C[C@H]2Oc3ccc(NS(=O)(=O)c4ccc(OC)cc4)cc3CC(=O)N([C@H](C)CO)C[C@H]2C)cc1	T cruzi intra 64
C[C@H](CO)N1C[C@H](C)[C@@H](CN(C)Cc2ccc(C(=O)Nc3ccccc3N)cc2)Oc2c(NC(=O)Nc3ccccc3)cccc2C1=O	T cruzi intra 61.3 (no result: A1 apoptosis 2)
C[C@@H]1CN([C@H](C)CO)C(=O)c2cc(NC(=O)Nc3cccc4ccccc34)ccc2O[C@@H]1CN(C)Cc1ccc(Cl)c(Cl)c1	none (no result: A1 apoptosis 2)
COc1ccc(CN(C)C[C@H]2Oc3ccc(NC(=O)C4CCCCC4)cc3CC(=O)N([C@H](C)CO)C[C@H]2C)cc1	none
COc1ccc(C#Cc2cnc3c(c2)C(=O)N([C@H](C)CO)C[C@H](C)[C@H](CN(C)S(=O)(=O)c2ccc(C)cc2)O3)cc1OC	none (no result: INS-1E rescue)
O=C1c2ccccc2C(=O)N1[C@@H]1CCN(Cc2cccc(OCCO)c2)C1	none (no result: INS-1E rescue, T cruzi intra)
C[C@H]1CN([C@@H](C)CO)C(=O)c2cccc(NC(=O)c3ccncc3)c2O[C@H]1CN(C)C(=O)Nc1ccc(F)cc1	T cruzi intra 64 (no result: A1 apoptosis 2)
C[C@H]1CN([C@@H](C)CO)C(=O)c2cccc(NS(=O)(=O)c3ccccc3)c2O[C@@H]1CN(C)CC1CCCCC1	none (no result: A1 apoptosis 2)
C[C@@H]1CN([C@H](C)CO)C(=O)Cc2cc(NS(=O)(=O)c3ccc(Cl)cc3)ccc2O[C@H]1CN(C)S(=O)(=O)c1ccc(F)cc1	none
C[C@H]1CN([C@@H](C)CO)C(=O)CCCn2nncc2CO[C@H]1CN(C)Cc1ccc(Oc2ccccc2)cc1	none (no result: INS-1E rescue)
C[C@H](CO)N1C[C@H](C)[C@H](CN(C)Cc2ccc(Cl)c(Cl)c2)Oc2ccc(NS(=O)(=O)c3ccc(F)cc3)cc2CC1=O	T cruzi intra 57 (no result: A1 apoptosis 2)
C[C@@H]1CN([C@H](C)CO)C(=O)c2cccc(N(C)C)c2O[C@H]1CN(C)Cc1ccc(Oc2ccccc2)cc1	T cruzi intra 70
C[C@@H]1CN([C@H](C)CO)C(=O)c2cccc(NC(=O)Nc3ccc4c(c3)OCO4)c2O[C@H]1CN(C)Cc1ccc(C(=O)Nc2ccccc2N)cc1	T cruzi intra 77.0 (no result: A1 apoptosis 2)
C[C@H]1CN([C@@H](C)CO)C(=O)c2cccc(N(C)C)c2O[C@@H]1CN(C)Cc1ccccc1	none
C[C@@H]1CN([C@@H](C)CO)C(=O)c2cccc(NC(=O)Nc3ccc(F)cc3)c2O[C@@H]1CN(C)Cc1ccc(-c2ccccc2)cc1	T cruzi intra 69
COc1ccc([C@H]2C[C@H]3C(I)=CC2C(=O)[C@]32CO2)cc1OC	none (no result: INS-1E rescue, T cruzi intra)
CN(C)c1ccc(/C=N/NC(=O)CCCCCCC(=O)Nc2ccccc2O)cc1	none
COc1ccc(CN(C)C[C@H]2Oc3ccc(NS(=O)(=O)c4ccc(OC)cc4)cc3CC(=O)N([C@H](C)CO)C[C@@H]2C)cc1	none (no result: INS-1E rescue, T cruzi intra)
C[C@H](CO)N1C[C@H](C)[C@H](CN(C)S(=O)(=O)c2cccs2)Oc2ncc(C#Cc3ccccc3)cc2C1=O	T cruzi intra 73 (no result: INS-1E rescue)
C[C@@H]1CN([C@H](C)CO)C(=O)c2cccc(NC(=O)c3ccncc3)c2O[C@H]1CN(C)Cc1ccc(C(=O)Nc2ccccc2N)cc1	none
O=C1O[C@@H](c2ccccc2)[C@@H](c2ccccc2)N2[C@@H](c3ccccc3OCCO)[C@]3(C(=O)Nc4ccc(C#CCCO)cc43)[C@@H](C(=O)NC[C@H](O)c3ccccc3)[C@H]12	none (no result: INS-1E rescue, T cruzi intra)
C[C@H](CO)N1C[C@H](C)[C@H](CN(C)S(=O)(=O)c2cccc(F)c2)Oc2ncc(C#Cc3cccc(F)c3)cc2C1=O	none (no result: INS-1E rescue, A1 apoptosis 2)
O=C(N/N=C/c1c(F)c(F)c(F)c(F)c1F)c1ccccc1O	none
COc1ccc(/C=N/NC(=O)c2ccccn2)cc1O	none
C[C@H](CO)N1C[C@H](C)[C@H](CN(C)C)Oc2ncc(-c3cc4ccccc4o3)cc2C1=O	T cruzi intra 85 (no result: INS-1E rescue)
Cc1ccc(S(=O)(=O)Nc2ccc3c(c2)C(=O)N([C@H](C)CO)C[C@H](C)[C@H](CN(C)C(=O)Nc2ccc(C(F)(F)F)cc2)O3)cc1	none (no result: INS-1E rescue)
C[C@H]1CN([C@@H](C)CO)C(=O)c2cccc(NC(=O)C3CC3)c2O[C@H]1CN(C)Cc1ccc(Oc2ccccc2)cc1	none (no result: A1 apoptosis 2)
C[C@H](CO)N1C[C@H](C)[C@@H](CN(C)Cc2ccccc2)Oc2ccc(N(C)C)cc2CC1=O	none (no result: INS-1E rescue, T cruzi intra)
Cc1noc(C)c1S(=O)(=O)N(C)C[C@@H]1OCCCC[C@@H](C)Oc2ccc(NC(=O)NC(C)C)cc2C(=O)N([C@H](C)CO)C[C@H]1C	none (no result: INS-1E rescue, T cruzi intra)
COc1ccc(CN(C)C[C@@H]2Oc3ccc(NS(=O)(=O)c4ccc(OC)cc4)cc3CC(=O)N([C@H](C)CO)C[C@H]2C)cc1	T cruzi intra 70
C[C@H](CO)N1C[C@H](C)[C@@H](CN(C)Cc2ccc(-c3ccccc3)cc2)Oc2c(NC(=O)c3ccncc3)cccc2C1=O	T cruzi intra 57 (no result: A1 apoptosis 2)
C[C@H](CO)N1C[C@H](C)[C@H](CN(C)Cc2ccccc2)OCc2cnnn2CCCC1=O	none (no result: INS-1E rescue)
CCCCCCC/C=N/NC(=O)CCCCCCC(=O)OC	none
C[C@@H]1CN([C@H](C)CO)C(=O)Cc2cc(NS(=O)(=O)c3ccc(F)cc3)ccc2O[C@@H]1CN(C)Cc1ccc(Cl)c(Cl)c1	T cruzi intra 63 (no result: A1 apoptosis 2)
COc1ccc(O)c(/C=N/NC(=O)c2cccc(C(=O)NO)c2)c1	none
C[C@H]1CN([C@@H](C)CO)C(=O)Cc2cc(NS(=O)(=O)c3ccccc3)ccc2O[C@@H]1CN(C)Cc1ccc(Cl)c(Cl)c1	T cruzi intra 65
C[C@@H]1CN([C@H](C)CO)C(=O)c2cc(NC(=O)Cc3ccccc3)ccc2O[C@@H](C)CCCCO[C@H]1CN(C)C	none (no result: INS-1E rescue, T cruzi intra)
O=C(CCCCC(=O)N/N=C/c1ccc(O)cc1Br)NO	none (no result: INS-1E rescue, T cruzi intra)
C[C@H](CO)N1C[C@H](C)[C@@H](CN(C)Cc2ccc(-c3ccccc3)cc2)Oc2ccc(NC(=O)Nc3ccc(F)cc3)cc2C1=O	none
C[C@@H]1CN([C@@H](C)CO)C(=O)c2cccc(NC(=O)Nc3ccccc3)c2O[C@H]1CN(C)Cc1ccc(Oc2ccccc2)cc1	T cruzi intra 76
C[C@@H]1CN([C@H](C)CO)C(=O)Cc2cc(NC(=O)c3ccncc3)ccc2O[C@H]1CN(C)Cc1ccc(C(F)(F)F)cc1	none
C[C@H]1CN([C@@H](C)CO)C(=O)c2cccc(NC(=O)C3CCCCC3)c2O[C@@H]1CN(C)Cc1ccc(Oc2ccccc2)cc1	T cruzi intra 67 (no result: A1 apoptosis 2)
